# Source: PubChem BioAssay (several laboratories)
# This is a sample that favours compounds with a hit; in the whole collection about 3.3% have one here.
# sPLA2-III inh: Blocks human group III sPLA2 activity. Q9NZ20. QFRET BODIPY PC-A2 liposome hydrolysis, fluorescence. AID 743126. hit rate 0.56% among 370,000. inhibition, % at 12.2 µM;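 active = inhibition above mean plus 3 SD of compounds lying within the high and low control bounds, cut at about 19% in these data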;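 note: 0% = median of test compound wells and 100% = no enzyme DMSO wells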
# Arrestin-AP2 inh: human beta-arrestin and AP2 interaction inhibition; FITC-arrestin peptide / GST-AP2 beads, flow cytometry; AP2 beta2 appendage carries R879A mutation; inhibition, % at 10 µM; hit rate 0.31% among 340,000; AID 504490;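 active = inhibition above a set limit, near 3 SD of compounds lacking own fluorescence, cut at about 54% in these data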;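 note: plate controls were DMSO wells for no effect and 5 µM unlabelled arrestin peptide for full effect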
#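 system = GST-tagged AP2 beta2-adaptin appendage (R879A) on 4 µm glutathione beads | reagent = FITC-labelled arrestin peptide probe, 50 nM final | schedule = compound with beads 12 min RT, then probe 1 h RT | signal = HyperCyt-sampled flow cytometry, FL1 channel, ex 488/em 535 nm | read-out = percent response from loss of bead-bound FITC fluorescence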
# m5-HT2A agonist: activates the mouse 5-HT2A serotonin receptor; P35363; CHO-K1 mHTR2A beta-arrestin complementation, luminescence; percent of 30 µM serotonin response; activation, % at 7.6 µM; hit rate 0.66% among 360,000;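 active = activation above a run cutoff, the mean activation of all tested compounds plus 3 SD, cut at about 14% in these data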;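 note: 0% = plate median of compound wells and 100% = 30 µM serotonin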
# Target sequence (P35363 whole entry, looked up): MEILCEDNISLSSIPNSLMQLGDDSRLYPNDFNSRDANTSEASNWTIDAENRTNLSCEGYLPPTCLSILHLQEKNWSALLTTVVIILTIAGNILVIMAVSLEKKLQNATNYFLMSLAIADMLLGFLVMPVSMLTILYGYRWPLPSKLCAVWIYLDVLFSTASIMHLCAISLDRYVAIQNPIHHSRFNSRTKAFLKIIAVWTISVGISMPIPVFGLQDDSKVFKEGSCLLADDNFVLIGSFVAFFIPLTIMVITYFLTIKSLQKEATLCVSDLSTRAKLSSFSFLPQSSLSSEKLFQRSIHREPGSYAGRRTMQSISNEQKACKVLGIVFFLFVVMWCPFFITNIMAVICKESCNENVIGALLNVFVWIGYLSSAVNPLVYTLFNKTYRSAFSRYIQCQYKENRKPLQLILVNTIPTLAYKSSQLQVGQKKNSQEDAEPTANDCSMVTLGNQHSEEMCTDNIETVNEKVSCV
# Hep lipid drop: modulators of hepatic lipid droplet formation. inhibition, % at 6.5 µM. hit rate 0.4% among 240,000. AML12 mouse hepatocytes, oleate lipid droplets, BODIPY imaging;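 active = lipid droplet intensity inhibited by at least 50%, with more than 500 cells counted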
#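 Material – mouse AML12 hepatocyte cell line, fixed after treatment · Compound dosing – one dose, 6.5 µM compound · Times – compound with oleate, overnight · Measured by – Image-based BODIPY and DAPI two-channel analysis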
# CendR NRP1 mod: NRP-1/CendR interaction modulation; inhibition, % at 25 µM; hit rate 0.85% among 360,000; O14786; FAM-RPARPAR peptide binding to NRP-1, fluorescence polarization;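 active = inhibition or corrected inhibition above about 18%, plus a signal ratio from 0.5 to 1.5, limit read from the data, passing the limit was not always enough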
# M18AAP inhibitor: PfM18AAP enzyme inhibition; recombinant PfM18AAP, H-Glu-NHMec fluorogenic cleavage; inhibition, % at 7.35 µM; hit rate 1.2% among 290,000;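 active = inhibition above the campaign mean inhibition over all tested compounds plus 3 SD, cut at about 28% in these data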;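 note: 0% = plate median of test compound wells and 100% = 2 mM ZnCl2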
# Starred values were filed as active, the others as inactive; x = no result shown.
SMILES,sPLA2-III inh,Arrestin-AP2 inh,m5-HT2A agonist,Hep lipid drop,CendR NRP1 mod,M18AAP inhibitor
O=C1NC[C@@H](CCCCN2C[C@H](Cc3ccc(O)cc3)N(Cc3ccccc3)C(=O)C2=O)N(CCC2CCCCC2)C1=O,-15,x,-1,x,2,x
CCOC(=O)c1c(NC(=O)CSc2n[nH]c(-c3ccco3)n2)sc(C)c1C,-33,-4,1,3,-21,31*
CCN1Cc2nnn(Cc3ccccc3)c2-c2cc(F)ccc2S1(=O)=O,2,x,x,x,x,x
Cc1ccc(OCCC(=O)OCC(=O)NCCc2ccccc2)cc1,-8,7,-3,-34,27*,-5
O=C(NCCO)Nc1ccc2nc(-c3ccco3)c(-c3ccco3)nc2c1,x,x,x,-1,x,37*
COc1cccc(C2=NNC(=NCc3ccccc3)SC2)c1,-4,6,-4,-24,31*,-13
O=c1c2ccccc2cnn1Cc1n[nH]c(=S)n1-c1cc(Cl)cc(Cl)c1,6,-38,1,-7,-7,30*
O=C(Nc1cccc(C(F)(F)F)c1)OCCN1CCN(Cc2ccccc2)CCC1=O,-16,-1,-4,-4,23*,0
O=C(O)c1ccc(-c2nc(-c3ccccc3)c(-c3ccccc3)[nH]2)cc1,-18,-8,-4,3,-9,-1
CC(C)OP(=O)(O)C(C)NC(=O)OCc1ccccc1 (stereo not drawn),2,x,x,x,x,x
Fc1ccccc1C(c1nnnn1C1CCCC1)N1CCN(Cc2ccccc2)CC1 (stereo not drawn),-5,0,-7,-26,22*,4
COc1ccc(C2=CC(=O)CCC2)cc1,7,22,0,x,40*,x
CC(Cl)C(=O)c1c(N)n(C)c(=O)n(C)c1=O (stereo not drawn),x,11,3,15,40*,4
Cc1ccc(OCC(=O)Nc2ccc(C)c(S(=O)(=O)N3CCCCCC3)c2)c([N+](=O)[O-])n1,-20,-16,2,6,32*,0
COC(=O)c1ccc(Cn2cc(/C=C\[N+](=O)[O-])c3ccccc32)o1,-17,34,-3,-26,0,-5
CCCOc1ccc(/C=N/Nc2cccc([N+](=O)[O-])c2)c(O)c1,1,4,6,9,7,10
COc1ccc(C(=O)C2CCCN(C(=O)c3cccc(N(C)C)c3)C2)cc1OC (stereo not drawn),4,-1,8,18,25*,13
CCCc1c(-c2ccc(Cl)cc2)ncn1CCc1ccccc1OC,-2,x,-7,x,3,x
Cc1cc(NC(=O)COC(=O)c2ccc(C)c(C)c2)no1,6,-3,8,x,26*,x
Cc1cccc(C(=O)NC(=S)NCc2ccccc2)c1,-15,2,-4,x,-1,x
COc1ccc(C2CC(=O)Oc3cc(C)c(Cl)c(C)c32)cc1 (stereo not drawn),-3,-12,-2,x,10,x
CCCN(C(=O)CSc1nc2cc(S(=O)(=O)N(CC)CC)ccc2o1)C1CCS(=O)(=O)C1 (stereo not drawn),-8,-11,1,x,-11,x
COc1cccc(OC)c1C(=O)NC(=O)Nc1c(F)cc(F)cc1F,0,32,1,3,-3,-1
C[C@H](CO)N1C[C@H](C)[C@@H](CN(C)S(C)(=O)=O)Oc2ccc(NC(=O)NC3CCCCC3)cc2C1=O,10,5,-1,x,31*,x
Oc1cccc(Nc2nc(-c3ccccc3Cl)nc3ccccc23)c1,-32,-15,-5,-1,-3,4
SMILES,sPLA2-III inh,Arrestin-AP2 inh,m5-HT2A agonist,Hep lipid drop,CendR NRP1 mod,M18AAP inhibitor
O[C@@H]1CN(Cc2ccc(-n3cccn3)cc2)CC[C@H]1N1CCN(c2ccccc2F)CC1,-6,2,3,0,-10,-11
N#Cc1ccccc1NC(=O)COC(=O)CCc1ccccc1,-5,-25,0,-26,17*,2
CCCNC(=O)N[C@H]1C=C[C@H](CC(=O)NC2CCCCC2)O[C@@H]1CO,9,x,8,x,-18,x
O=C(CO)c1c[nH]c2ccccc12,0,x,0,x,17,x
Cc1ccc(-c2nc3c(C)cc(Br)cn3c2Cc2ccccc2C(F)(F)F)cc1,-15,x,x,x,x,x
COC1(OC)N=C(N)C2(C#N)C(c3ccc(F)cc3)C12C#N (stereo not drawn),0,14,-4,14,31*,0
Cc1ccc(S(=O)(=O)N(C)C)cc1NC(=O)COC(=O)c1ccc2c(c1)OCCO2,-9,20,4,-2,1,-5
